# Assay results taken from ChEMBL document CHEMBL1123146, “Design, synthesis, and evaluation of omega-iodovinyl- and omega-iodoalkyl-substituted methyl-branched long-chain fatty acids” (J Med Chem, 1985).
# Tests used:
# Rattus norvegicus [1] = test: Concentration was measured in liver tissue f unfasted Fischer 344 rats administered intravenously after 30 minute (radiolabeled with [123I]-; assay type: ADME, organism-based; settings: in vivo, iv, 0.5 h
# Rattus norvegicus [2] = test: Concentration was measured in liver tissue of unfasted Fischer 344 rats administered intravenously after 5 minute (radiolabeled with [123I]-; assay type: ADME, organism-based; settings: in vivo, iv, 5 min
# Rattus norvegicus [3] = test: Concentration was measured in liver tissue of unfasted Fischer 344 rats administered intravenously after 5 minute (radiolabeled with [125I]-; assay type: ADME, organism-based; settings: in vivo, iv, 5 min
# Summary of the method: (§1)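 Female Fischer 344 rats, 10-12 weeks old, 170-200 g, with food and water ad libitum. The 125I-fatty acid was taken up in ethanol, added dropwise to stirred 6% BSA at ~40 °C (final ethanol 10%), filtered, and given as 0.5 mL via lateral tail vein under ether anesthesia. Rats were killed by cervical fracture; blood was taken by cardiac puncture. Organs were rinsed, blotted, weighed and gamma-counted against injectate standards to give %ID/g. Five rats per time point.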
# Rattus norvegicus [4] = test: Concentration was measured in lungs tissue of unfasted Fischer 344 rats administered intravenously after 30 minute (radiolabeled with [123I]-; assay type: ADME, organism-based, Lung; settings: in vivo, iv, 0.5 h
# Rattus norvegicus [5] = test: Concentration was measured in lungs tissue of unfasted Fischer 344 rats administered intravenously after 30 minute (radiolabeled with [125I]-; assay type: ADME, organism-based, Lung; settings: in vivo, iv, 0.5 h; summary of the method: as §1
# Rattus norvegicus [6] = test: Concentration was measured in lungs tissue of unfasted Fischer 344 rats administered intravenously after 4 hr (radiolabeled with [123I]-; assay type: ADME, organism-based, Lung; settings: in vivo, iv
# Rattus norvegicus [7] = test: Concentration was measured in lungs tissue of unfasted Fischer 344 rats administered intravenously after 4 hr (radiolabeled with [125I]-; assay type: ADME, organism-based, Lung; settings: in vivo, iv
# Rattus norvegicus [8] = test: Concentration was measured in heart tissue of unfasted Fischer 344 rats administered intravenously after 30 minutes (radiolabeled with [125I]-; assay type: ADME, organism-based; settings: in vivo, iv, 0.5 h; summary of the method: as §1
# Rattus norvegicus [9] = test: Concentration was measured in heart tissue of unfasted Fischer 344 rats administered intravenously after 30 minute (radiolabeled with [123I]-; assay type: ADME, organism-based; settings: in vivo, iv, 0.5 h
# Rattus norvegicus [10] = test: Concentration was measured in heart tissue of unfasted Fischer 344 rats administered intravenously after 5 minute (radiolabeled with [123I]-; assay type: ADME, organism-based; settings: in vivo, iv, 5 min
# Rattus norvegicus [11] = test: Concentration was measured in heart tissue of unfasted Fischer 344 rats administered intravenously after 60 minute (radiolabeled with [123I]-; assay type: ADME, organism-based; settings: in vivo, iv, 1 h
# Rattus norvegicus [12] = test: Concentration was measured in heart tissue of unfasted Fischer 344 rats, administered intravenous, after 5 minute (radiolabeled with [125I]-; assay type: ADME, organism-based; settings: in vivo, 5 min; summary of the method: as §1
# Rattus norvegicus [13] = test: Concentration was measured in kidney tissue of unfasted Fischer 344 rats administered intravenously after 30 minute (radiolabeled with [123I]-; assay type: ADME, organism-based; settings: in vivo, iv, 0.5 h
# Rattus norvegicus [14] = test: Concentration was measured in kidney tissue of unfasted Fischer 344 rats administered intravenously after 30 minute (radiolabeled with [125I]-; assay type: ADME, organism-based; settings: in vivo, iv, 0.5 h; summary of the method: as §1
# Rattus norvegicus [15] = test: Concentration was measured in kidney tissue of unfasted Fischer 344 rats administered intravenously after 5 minute (radiolabeled with [123I]-; assay type: ADME, organism-based; settings: in vivo, iv, 5 min
# Rattus norvegicus [16] = test: Concentration was measured in kidney tissue of unfasted Fischer 344 rats administered intravenously after 5 minute (radiolabeled with [125I]-; assay type: ADME, organism-based; settings: in vivo, iv, 5 min; summary of the method: as §1
# Rattus norvegicus [17] = test: Concentration was measured in kidney tissue of unfasted Fischer 344 rats administered intravenously after 60 minute (radiolabeled with [123I]-; assay type: ADME, organism-based; settings: in vivo, iv, 1 h
# Rattus norvegicus [18] = test: Concentration was measured in lungs tissue of unfasted Fischer 344 rats administered intravenously after 5 minute (radiolabeled with [123I]-; assay type: ADME, organism-based, Lung; settings: in vivo, iv, 5 min
# Rattus norvegicus [19] = test: Concentration was measured in lungs tissue of unfasted Fischer 344 rats administered intravenously after 5 minute (radiolabeled with [125I]-; assay type: ADME, organism-based, Lung; settings: in vivo, iv, 5 min; summary of the method: as §1
# Rattus norvegicus [20] = test: Concentration was measured in lungs tissue of unfasted Fischer 344 rats administered intravenously after 60 minute (radiolabeled with [123I]-; assay type: ADME, organism-based, Lung; settings: in vivo, iv, 1 h
# Rattus norvegicus [21] = test: Concentration was measured in blood tissue of unfasted Fischer 344 rats administered intravenously after 30 minute (radiolabeled with [123I]-; assay type: ADME, organism-based; settings: in vivo, iv, 0.5 h
# Rattus norvegicus [22] = test: Concentration was measured in blood tissue of unfasted Fischer 344 rats administered intravenously after 4 hr (radiolabeled with [123I]-; assay type: ADME, organism-based; settings: in vivo, iv
# Rattus norvegicus [23] = test: Concentration was measured in blood tissue of unfasted Fischer 344 rats administered intravenously after 4 hr (radiolabeled with [125I]-; assay type: ADME, organism-based; settings: in vivo, iv
# Rattus norvegicus [24] = test: Concentration was measured in blood tissue of unfasted Fischer 344 rats administered intravenously after 60 minute (radiolabeled with [123I]-; assay type: ADME, organism-based; settings: in vivo, iv, 1 h
# Rattus norvegicus [25] = test: Concentration was measured in blood tissue of unfasted Fischer 344 rats administered intravenously after 60 minute (radiolabeled with [125I]-; assay type: ADME, organism-based; settings: in vivo, iv, 1 h; summary of the method: as §1
# Rattus norvegicus [26] = test: Concentration was measured in blood tissue of unfasted Fischer 344 rats administered intravenously after 5 minute (radiolabeled with [123I]-; assay type: ADME, organism-based; settings: in vivo, iv, 5 min
# Rattus norvegicus [27] = test: Concentration was measured in thyroid tissue of unfasted Fischer 344 rats administered intravenously after 30 minute (radiolabeled with [125I]-; assay type: ADME, organism-based, Thyroid gland; settings: in vivo, iv, 0.5 h, in the assay text read “fasted” for “unfasted”
# Rattus norvegicus [28] = test: Concentration was measured in thyroid tissue of unfasted Fischer 344 rats administered intravenously after 4 hr (radiolabeled with [125I]-; assay type: ADME, organism-based, Thyroid gland; settings: in vivo, iv
# Rattus norvegicus [29] = test: Concentration was measured in thyroid tissue of unfasted Fischer 344 rats administered intravenously after 5 minute (radiolabeled with [125I]-; assay type: ADME, organism-based, Thyroid gland; settings: in vivo, iv, 5 min
# Summary of the method: (§2)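 Female Fischer 344 rats, 10–12 weeks old (170–200 g), with food and water ad libitum, five per time point. The radioiodinated fatty acid was dissolved in ethanol, added to 6% BSA at ~40 °C (final 10% ethanol), filtered, and injected into a lateral tail vein (0.5 mL) under ether anesthesia. Blood was taken by cardiac puncture; organs were rinsed, blotted, weighed and gamma-counted against injectate standards. Output is % injected dose/g.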
# Rattus norvegicus [30] = test: Concentration was measured in tissue of unfasted Fischer 344 rats administered intravenously after 60 minute (radiolabeled with [123I]-; assay type: ADME, organism-based; settings: in vivo, iv, 1 h
# Rattus norvegicus [31] = test: (§3) Concentration was measured in tissue of unfasted Fischer 344 rats administered intravenously after 60 minute (radiolabeled with [125I]-; assay type: ADME, organism-based; settings: in vivo, iv, 1 h; summary of the method: as §2
# Rattus norvegicus [32] = test: as §3; assay type: ADME, organism-based; settings: in vivo, iv, 1 h; summary of the method: as §2; remark: listed apart in the source
# Rattus norvegicus [33] = test: Concentration was measured in blood tissue of unfasted Fischer 344 rats administered intravenously after 30 minute (radiolabeled with [125I]-; assay type: ADME, organism-based; settings: in vivo, iv, 0.5 h, in the assay text read “fasted” for “unfasted”
# Rattus norvegicus [34] = test: Concentration was measured in liver tissue of fasted Fischer 344 rats administered intravenously after 4 hr (radiolabeled with [125I]-; settings: in vivo, iv
# Rattus norvegicus [35] = test: Concentration was measured in thyroid tissue of fasted Fischer 344 rats administered intravenously after 4 hr (radiolabeled with [123I]-; settings: in vivo, iv
# Rattus norvegicus [36] = test: Concentration was measured in thyroid tissue of fasted Fischer 344 rats administered intravenously after 30 minute (radiolabeled with [123I]-; settings: in vivo, iv, 0.5 h
# Rattus norvegicus [37] = test: Concentration was measured in mean heart/blood tissue of fasted Fischer 344 rats administered intravenously after 5 minute (radiolabeled with [123I]-; settings: in vivo, iv, 5 min
# Rattus norvegicus [38] = test: Concentration was measured in mean heart/blood tissue of fasted Fischer 344 rats administered intravenously after 5 minute (radiolabeled with [125I]-; settings: in vivo, iv, 5 min
# Rattus norvegicus [39] = test: Concentration was measured in mean heart/blood tissue of fasted Fischer 344 rats administered intravenously after 60 minute (radiolabeled with [125I]-; settings: in vivo, iv, 1 h
# Rattus norvegicus [40] = test: Concentration was measured in mean heart/blood tissue of fasted Fischer 344 rats administered intravenously after 30 minute (radiolabeled with [123I]-; settings: in vivo, iv, 0.5 h
compound,measurement,setting,value
CC(CCCCCCCCCCCCCC/C=C/I)CC(=O)O.O=C(O)CCCCCCCCCCCCCCCC/C=C/I (stereo not given),Distribution,Rattus norvegicus [1],3.49%
same,Distribution,Rattus norvegicus [2],4.87%
same,Distribution,Rattus norvegicus [3],6.48%
same,Distribution,Rattus norvegicus [4],1.32%
same,Distribution,Rattus norvegicus [5],0.96%
same,Distribution,Rattus norvegicus [6],1.23%
same,Distribution,Rattus norvegicus [7],0.81%
same,Distribution,Rattus norvegicus [8],3.32%
same,Distribution,Rattus norvegicus [9],1.19%
same,Distribution,Rattus norvegicus [10],3.52%
same,Distribution,Rattus norvegicus [11],0.78%
same,Distribution,Rattus norvegicus [12],4.89%
same,Distribution,Rattus norvegicus [13],1.03%
same,Distribution,Rattus norvegicus [14],0.91%
same,Distribution,Rattus norvegicus [15],1.12%
same,Distribution,Rattus norvegicus [16],1.06%
same,Distribution,Rattus norvegicus [17],0.96%
same,Distribution,Rattus norvegicus [18],1.54%
same,Distribution,Rattus norvegicus [19],1.36%
same,Distribution,Rattus norvegicus [20],1.21%
same,Distribution,Rattus norvegicus [21],0.74%
same,Distribution,Rattus norvegicus [22],0.61%
same,Distribution,Rattus norvegicus [23],0.53%
same,Distribution,Rattus norvegicus [24],0.64%
same,Distribution,Rattus norvegicus [25],0.63%
same,Distribution,Rattus norvegicus [26],0.74%
same,Distribution,Rattus norvegicus [27],48.5%
same,Distribution,Rattus norvegicus [28],364%
same,Distribution,Rattus norvegicus [29],16.7%
same,Distribution,Rattus norvegicus [30],2.62%
same,Distribution,Rattus norvegicus [31],2.94%
same,Distribution,Rattus norvegicus [32],82.9%
same,Distribution,Rattus norvegicus [33],0.77%
same,Distribution,Rattus norvegicus [34],1.11%
same,Distribution,Rattus norvegicus [35],392%
same,Distribution,Rattus norvegicus [36],65.3%
same,Distribution,Rattus norvegicus [37],4.8%
same,Distribution,Rattus norvegicus [38],5.4%
same,Distribution,Rattus norvegicus [39],4.1%
same,Distribution,Rattus norvegicus [40],1.6%
